Results published in ChEMBL document CHEMBL4261550, “Triazolopyrimidines identified as reversible myeloperoxidase inhibitors” (Medchemcomm, 2017).

Key:
[1] = Hypochlorus scavenging activity at 10 uM in presence of sodium hypochlorite after 15 mins by APF dye based fluorescence assay relative to control; type: functional
In short: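 NaOCl-scavenger counterscreen in 1536-well format: 50 μM NaOCl in place of MPO with APF reagent, compound 10 μM final; fluorescence intensity read after 15 min incubation; ≥20% loss of fluorescence flagged as interference.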

Lactoperoxidase = Lactoperoxidase (Homo sapiens, UniProt P22079); test: Inhibition of recombinant human LPO isoform-1 (26 to 712 residues) expressed in baculovirus infected insect cells assessed as reduction in H2O2-catalyzed 3,5-iodo tyrosine formation using 3-iodotyrosine and potassium iodide preincubated for 10 mins followed by 3,5-iodo tyrosine/potassium iodide/H2O2 addition and measured after 15 mins
Sequence of Lactoperoxidase (P22079 whole entry, the tested form may be a part, canonical isoform): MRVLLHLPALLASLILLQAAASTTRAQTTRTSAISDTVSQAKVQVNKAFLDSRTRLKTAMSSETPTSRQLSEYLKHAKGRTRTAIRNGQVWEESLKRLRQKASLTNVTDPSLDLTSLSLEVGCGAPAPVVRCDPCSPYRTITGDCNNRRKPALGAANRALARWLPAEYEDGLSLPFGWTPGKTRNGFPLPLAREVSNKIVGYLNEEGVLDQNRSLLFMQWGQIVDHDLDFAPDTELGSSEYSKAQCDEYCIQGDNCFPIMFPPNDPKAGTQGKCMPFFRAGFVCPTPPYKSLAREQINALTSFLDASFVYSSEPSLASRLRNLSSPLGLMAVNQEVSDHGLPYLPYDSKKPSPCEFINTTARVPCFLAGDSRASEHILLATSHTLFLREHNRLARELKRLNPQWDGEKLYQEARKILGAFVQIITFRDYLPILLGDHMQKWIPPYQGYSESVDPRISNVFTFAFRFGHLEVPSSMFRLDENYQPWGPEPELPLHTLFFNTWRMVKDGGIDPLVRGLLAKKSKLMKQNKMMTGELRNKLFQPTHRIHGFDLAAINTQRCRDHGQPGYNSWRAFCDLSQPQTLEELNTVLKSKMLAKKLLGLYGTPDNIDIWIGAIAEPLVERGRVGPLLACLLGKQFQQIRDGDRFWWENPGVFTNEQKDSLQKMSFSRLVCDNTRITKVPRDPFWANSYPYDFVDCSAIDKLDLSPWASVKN
In short: (§1)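 LPO isoform 1 residues 26–712, baculovirus/T. ni expressed, purified by cation exchange, hydrophobic interaction and size exclusion; 2.0 nM in 100 mM KPi pH 7.4, 10 min rt preincubation with inhibitor; then 400 μM KI/240 μM 3-iodotyrosine mix and 20 μM H2O2 (added solutions); 3,5-iodotyrosine formation monitored.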

Eosinophil peroxidase = molecular target: T1, Eosinophil peroxidase (Homo sapiens, UniProt P11678); test: Inhibition of eosinophil peroxidase (unknown origin)assessed as reduction in H2O2-catalyzed 3-bromo tyrosine formation using tyrosine and potassium bromide preincubated for 10 mins followed by tyrosine/potassium bromide/H2O2 addition and measured after 15 mins by RP-UPLC analysis
T1 sequence (P11678 whole entry): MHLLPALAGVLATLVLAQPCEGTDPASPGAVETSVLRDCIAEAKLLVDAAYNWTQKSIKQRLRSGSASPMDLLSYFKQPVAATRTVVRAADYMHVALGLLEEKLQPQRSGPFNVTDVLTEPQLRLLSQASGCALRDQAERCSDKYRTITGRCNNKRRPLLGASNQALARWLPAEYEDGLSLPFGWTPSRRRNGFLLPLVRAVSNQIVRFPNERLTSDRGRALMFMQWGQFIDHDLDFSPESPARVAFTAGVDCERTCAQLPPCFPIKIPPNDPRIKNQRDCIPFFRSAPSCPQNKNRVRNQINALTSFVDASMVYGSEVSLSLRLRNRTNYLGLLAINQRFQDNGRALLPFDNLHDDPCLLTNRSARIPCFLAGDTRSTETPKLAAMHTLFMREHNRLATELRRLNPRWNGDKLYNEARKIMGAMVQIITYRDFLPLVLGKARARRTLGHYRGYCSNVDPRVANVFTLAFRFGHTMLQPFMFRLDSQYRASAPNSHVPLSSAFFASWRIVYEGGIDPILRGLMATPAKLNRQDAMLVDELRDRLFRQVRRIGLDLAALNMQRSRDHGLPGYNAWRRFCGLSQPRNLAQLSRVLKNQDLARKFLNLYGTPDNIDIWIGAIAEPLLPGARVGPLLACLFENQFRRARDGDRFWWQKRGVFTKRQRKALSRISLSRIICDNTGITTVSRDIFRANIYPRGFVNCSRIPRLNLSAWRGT
In short: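 Commercial EPX, purity ≥98%, 0.6 μM, in 100 mM KPi pH 7.4, preincubated with inhibitor 10 min at rt; then 400 μM tyrosine/1200 μM KBr mix, followed by 20 μM H2O2 (added solutions); 3-bromotyrosine quantified by reversed-phase LC, column 60 °C, MeOH/TFA gradient.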

Homo sapiens [2] = species on record: Homo sapiens; test: Selectivity ratio of IC50 for recombinant human C-terminal His6-tagged TPO (15 to 839 residues) expressed in baculovirus infected insect cells to IC50 for human MPO
In short: as §1, with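 “TPO” for “LPO isoform 1”, “15–839 with C-terminal His6,” for “26–712,”, “Ni affinity, anion exchange” for “cation exchange, hydrophobic interaction”, “4.0” for “2.0”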

Homo sapiens [3] = species on record: Homo sapiens; test: Selectivity ratio of IC50 for recombinant human LPO isoform-1 (26 to 712 residues) expressed in baculovirus infected insect cells to IC50 for human MPO; in short: as §1
[4] = Protein binding in human plasma; type: ADME, cell-free; conditions: read-out: PPB
[5] = Plasma concentration in PMA-stimulated C57BL6 mouse neutrophil degranulation model at 30 mg/kg, po after 20 mins; type: ADME, organism-based
[6] = Plasma concentration in PMA-stimulated C57BL6 mouse neutrophil degranulation model at 100 mg/kg, po after 20 mins; type: ADME, organism-based
[7] = Ratio of plasma concentration in PMA-stimulated C57BL6 mouse neutrophil degranulation model at 100 mg/kg, po after 20 mins to in vitro IC50 for MPO in PMA-stimulated human neutrophils; type: ADME, organism-based; conditions: in vivo
Cytochrome P450 2B6 = molecular target: T2, Cytochrome P450 2B6 (Homo sapiens, UniProt P20813); test: Inhibition of CYP2B6 (unknown origin); type: ADME
T2 sequence (P20813 whole entry): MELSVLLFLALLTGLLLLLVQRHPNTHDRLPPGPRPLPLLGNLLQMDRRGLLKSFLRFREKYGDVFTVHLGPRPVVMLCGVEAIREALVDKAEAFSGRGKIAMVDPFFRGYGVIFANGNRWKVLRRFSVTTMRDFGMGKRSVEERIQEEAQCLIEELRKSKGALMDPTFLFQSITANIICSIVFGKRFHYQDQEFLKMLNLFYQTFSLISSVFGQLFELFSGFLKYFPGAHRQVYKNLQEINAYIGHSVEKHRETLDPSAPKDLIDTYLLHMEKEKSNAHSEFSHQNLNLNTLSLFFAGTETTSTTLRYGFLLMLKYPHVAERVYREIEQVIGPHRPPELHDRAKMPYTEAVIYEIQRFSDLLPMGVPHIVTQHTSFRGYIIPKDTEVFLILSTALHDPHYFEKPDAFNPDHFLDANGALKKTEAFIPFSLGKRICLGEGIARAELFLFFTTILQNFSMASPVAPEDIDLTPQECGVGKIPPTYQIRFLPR

Cytochrome P450 2C9 = Cytochrome P450 2C9 (Homo sapiens, UniProt P11712); test: Inhibition of CYP2C9 (unknown origin); type: ADME
Sequence of Cytochrome P450 2C9 (P11712 whole entry): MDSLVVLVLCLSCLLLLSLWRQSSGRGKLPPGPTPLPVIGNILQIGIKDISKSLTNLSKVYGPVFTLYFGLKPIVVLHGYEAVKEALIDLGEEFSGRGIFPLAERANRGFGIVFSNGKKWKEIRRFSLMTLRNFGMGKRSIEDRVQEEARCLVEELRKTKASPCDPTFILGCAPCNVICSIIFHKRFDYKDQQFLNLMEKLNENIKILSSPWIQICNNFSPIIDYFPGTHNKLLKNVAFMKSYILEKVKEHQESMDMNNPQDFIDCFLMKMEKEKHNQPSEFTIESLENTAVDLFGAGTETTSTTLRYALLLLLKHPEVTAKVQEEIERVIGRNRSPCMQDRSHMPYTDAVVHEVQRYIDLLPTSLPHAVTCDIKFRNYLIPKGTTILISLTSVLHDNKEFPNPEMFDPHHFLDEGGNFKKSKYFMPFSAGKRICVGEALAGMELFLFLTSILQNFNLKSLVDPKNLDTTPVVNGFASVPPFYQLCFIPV

`Nc1nc(OCc2ccccc2)c2[nH]nnc2n1` gave an Activity [1] of under 20%, an IC50 (Lactoperoxidase) of over 30 µM and an IC50 (Eosinophil peroxidase) of 15 nM. It also gave a Ratio IC50 (Homo sapiens [2]) of over 10, a Ratio IC50 (Homo sapiens [3]) of over 10 and a fraction unbound [4] of 0.01. For the same compound, the concentration at 20 min [5] was 180 µM, the concentration at 20 min [6] was 460 µM and the Ratio [7] was 92.
With `Nc1ccc(Oc2cc(Cl)c(Cl)cc2Cl)cn1` the Activity [1] was under 20%, the IC50 (Lactoperoxidase) was 13 µM and the IC50 (Eosinophil peroxidase) was 160 nM. For the same compound, the Ratio IC50 (Homo sapiens [2]) was over 10, the Ratio IC50 (Homo sapiens [3]) was over 10 and the IC50 (Cytochrome P450 2B6) was under 100 nM. For the same compound, the IC50 (Cytochrome P450 2C9) was under 100 nM.
